Source: ChEMBL document CHEMBL3621107, “Ring fusion strategy for synthesis and lead optimization of sulfur-substituted anthra[1,2-c][1,2,5]thiadiazole-6,11-dione derivatives as promising scaffold of antitumor agents” (Eur J Med Chem, 2015)

Legend:
A549 = test: Cytotoxicity against human A549 cells assessed as cell growth at 10 uM after 48 hrs by SRB assay relative to control; type: functional; details: A549, 48 h, read-out: Activity
Method in brief: (§1)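 First-stage NCI-60 screen by the NCI Developmental Therapeutics Program. Each compound was tested once at a single concentration of 10 μM against the 60-cell-line panel. Growth percentage was reported for each cell line.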

MDA-MB-468 = test: Cytotoxicity against human MDA-MB-468 cells assessed as cell growth at 10 uM after 48 hrs by SRB assay relative to control; type: functional; details: MDA-MB-468, 48 h, read-out: Activity
Method in brief: (§2)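 First-stage NCI DTP one-dose screen against the 60 human tumour cell line panel. Compounds were tested at a single 10 μM level, and results are given as growth percentage.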

HCC 2998 = test: Cytotoxicity against human HCC2998 cells assessed as cell growth at 10 uM after 48 hrs by SRB assay relative to control; type: functional; details: HCC 2998, 48 h, read-out: Activity; method in brief: as §1
SK-MEL-5 = test: Cytotoxicity against human SK-MEL-5 cells assessed as cell growth at 10 uM after 48 hrs by SRB assay relative to control; type: functional; details: SK-MEL-5, 48 h, read-out: Activity; method in brief: as §2
M14 = test: Cytotoxicity against human M14 cells assessed as cell growth at 10 uM after 48 hrs by SRB assay relative to control; type: functional; details: M14, 48 h, read-out: Activity; method in brief: as §1
T47D = test: Cytotoxicity against human T47D cells assessed as cell growth at 10 uM after 48 hrs by SRB assay relative to control; type: functional; details: read-out: Activity
Method in brief: (§3)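 NCI-60 one-dose screen run by NCI DTP: each cell line exposed to a single 10 µM dose, and percentage growth recorded against untreated growth.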

UACC-257 = test: Cytotoxicity against human UACC257 cells assessed as cell growth at 10 uM after 48 hrs by SRB assay relative to control; type: functional; details: UACC-257, 48 h, read-out: Activity; method in brief: as §3
DU-145 = test: Cytotoxicity against human DU145 cells after 72 hrs by MTT assay; type: functional, cell-based; details: DU-145, 72 h
Method in brief: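 DU-145 cells grown in RPMI-1640 with 5% heat-inactivated fetal calf serum at 37 °C, 5% CO2. About 2×10^3 cells per well were seeded and incubated for 24 h. Compounds were dissolved in DMSO freshly and diluted into medium (vehicle 0.1% DMSO), then cells were exposed for 72 h. MTT was added for 3 h at 37 °C and absorbance read at 570 nm.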

HOP-62 = test: Cytotoxicity against human HOP62 cells assessed as cell growth at 10 uM after 48 hrs by SRB assay relative to control; type: functional; details: HOP-62, 48 h, read-out: Activity; method in brief: as §1
MDA-MB-231 = test: Cytotoxicity against human MDA-MB-231 cells assessed as cell growth at 10 uM after 48 hrs by SRB assay relative to control; type: functional; details: MDA-MB-231, 48 h, read-out: Activity; method in brief: as §2
HCT-15 = test: Cytotoxicity against human HCT15 cells assessed as cell growth at 10 uM after 48 hrs by SRB assay relative to control; type: functional; details: HCT-15, 48 h, read-out: Activity; method in brief: as §1
CAKI-1 = test: Cytotoxicity against human Caki1 cells assessed as cell growth at 10 uM after 48 hrs by SRB assay relative to control; type: functional; details: CAKI-1, 48 h, read-out: Activity; method in brief: as §1
MCF7 = test: Cytotoxicity against human MCF7 cells assessed as cell growth at 10 uM after 48 hrs by SRB assay relative to control; type: functional; details: MCF7, 48 h, read-out: Activity; method in brief: as §1
PC-3 = test: Cytotoxicity against human PC3 cells assessed as cell growth at 10 uM after 48 hrs by SRB assay relative to control; type: functional; details: PC-3, 48 h, read-out: Activity; method in brief: as §2
RPMI-8226 = test: Cytotoxicity against human RPMI8226 cells assessed as cell growth at 10 uM after 48 hrs by SRB assay relative to control; type: functional; details: RPMI-8226, 48 h, read-out: Activity; method in brief: as §2
MDA-MB-435 = test: Cytotoxicity against human MDA-MB-435 cells assessed as cell growth at 10 uM after 48 hrs by SRB assay relative to control; type: functional; details: MDA-MB-435, 48 h, read-out: Activity; method in brief: as §2
SF-268 = test: Cytotoxicity against human SF268 cells assessed as cell growth at 10 uM after 48 hrs by SRB assay relative to control; type: functional; details: SF-268, 48 h, read-out: Activity; method in brief: as §2
ACHN = test: Cytotoxicity against human ACHN cells assessed as cell growth at 10 uM after 48 hrs by SRB assay relative to control; type: functional; details: read-out: Activity; method in brief: as §1
786-0 = test: Cytotoxicity against human 786-0 cells assessed as cell growth at 10 uM after 48 hrs by SRB assay relative to control; type: functional; details: 786-0, 48 h, read-out: Activity; method in brief: as §1
A498 = test: Cytotoxicity against human A498 cells assessed as cell growth at 10 uM after 48 hrs by SRB assay relative to control; type: functional; details: A498, 48 h, read-out: Activity; method in brief: as §1
U-251 = test: Cytotoxicity against human U251 cells assessed as cell growth at 10 uM after 48 hrs by SRB assay relative to control; type: functional; details: U-251, 48 h, read-out: Activity; method in brief: as §3
NCI-H522 = test: Cytotoxicity against human NCI-H522 cells assessed as cell growth at 10 uM after 48 hrs by SRB assay relative to control; type: functional; details: NCI-H522, 48 h, read-out: Activity; method in brief: as §2
HOP-92 = test: Cytotoxicity against human HOP92 cells assessed as cell growth at 10 uM after 48 hrs by SRB assay relative to control; type: functional; details: HOP-92, 48 h, read-out: Activity; method in brief: as §1
LOX IMVI = test: Cytotoxicity against human LOXIMVI cells assessed as cell growth at 10 uM after 48 hrs by SRB assay relative to control; type: functional; details: read-out: Activity; method in brief: as §1
[1] = Cytotoxicity against human EKVX cells assessed as cell growth at 10 uM after 48 hrs by SRB assay relative to control; type: functional; details: read-out: Activity; method in brief: as §1
NCI-H23 = test: Cytotoxicity against human NCI-H23 cells assessed as cell growth at 10 uM after 48 hrs by SRB assay relative to control; type: functional; details: NCI-H23, 48 h, read-out: Activity; method in brief: as §2
SF-295 = test: Cytotoxicity against human SF295 cells assessed as cell growth at 10 uM after 48 hrs by SRB assay relative to control; type: functional; details: SF-295, 48 h, read-out: Activity; method in brief: as §2

Compound	growth at 10 µM (A549) [%]	growth at 10 µM (MDA-MB-468) [%]	growth at 10 µM (HCC 2998) [%]	growth at 10 µM (SK-MEL-5) [%]	growth at 10 µM (M14) [%]	growth at 10 µM (T47D) [%]	growth at 10 µM (UACC-257) [%]	IC50 (DU-145) [µM]	growth at 10 µM (HOP-62) [%]	growth at 10 µM (MDA-MB-231) [%]	growth at 10 µM (HCT-15) [%]	growth at 10 µM (MCF7) [%]	growth at 10 µM (MDA-MB-435) [%]	growth at 10 µM (ACHN) [%]	growth at 10 µM (786-0) [%]	growth at 10 µM (U-251) [%]	growth at 10 µM (NCI-H522) [%]	growth at 10 µM (LOX IMVI) [%]	growth at 10 µM [1] [%]	growth at 10 µM (NCI-H23) [%]	also measured
CSc1ccc(Sc2cc3c(c4nsnc24)C(=O)c2ccccc2C3=O)cc1	105	82.2	111	101	108	86.6	110	> 15	102	78.8	112	82.9	118	104	110	104	95.4	69	114	81.5	growth at 10 µM (CAKI-1): 99.4%; growth at 10 µM (PC-3): 78.4%; growth at 10 µM (RPMI-8226): 88.6%; growth at 10 µM (SF-268): 89.7%; growth at 10 µM (A498): 56%; growth at 10 µM (HOP-92): 4.31%; growth at 10 µM (SF-295): 98.9%
COc1ccc(Sc2cc3c(c4nsnc24)C(=O)c2ccccc2C3=O)cc1	103	113	107	106	92.9	89.7	118	8.26	95.2	87.6	109	93.8	119	102	94.9	103	95.7	90.2	149	89.1	growth at 10 µM (CAKI-1): 108%; growth at 10 µM (PC-3): 82.8%; growth at 10 µM (RPMI-8226): 101%; growth at 10 µM (SF-268): 94.8%; growth at 10 µM (A498): 84.8%; growth at 10 µM (HOP-92): 91.4%
Cc1ccccc1Sc1cc2c(c3nsnc13)C(=O)c1ccccc1C2=O	105	53.7	124	87.5	94.2	51.9	87.3	> 15	59.5	60.7	38.6	66.1	80.6	89.8	100	62.4	74.8	30	105	53.2	growth at 10 µM (CAKI-1): 81.5%; growth at 10 µM (PC-3): 73.3%; growth at 10 µM (RPMI-8226): 48.6%; growth at 10 µM (SF-268): 74.7%; growth at 10 µM (A498): 85.5%; growth at 10 µM (HOP-92): 89.9%; growth at 10 µM (SF-295): 105%
Cc1cc(C)cc(Sc2cc3c(c4nsnc24)C(=O)c2ccccc2C3=O)c1	107	116	109	107	100	81.1	116	> 15	91	99.2	90.9	75.8	105	98	98.2	108	106	90.2	100	90.4	growth at 10 µM (CAKI-1): 91%; growth at 10 µM (PC-3): 81.3%; growth at 10 µM (RPMI-8226): 89.1%; growth at 10 µM (SF-268): 108%; growth at 10 µM (A498): 93.6%; growth at 10 µM (HOP-92): 93.5%; growth at 10 µM (SF-295): 91.1%
CCOc1cccc(Sc2cc3c(c4nsnc24)C(=O)c2ccccc2C3=O)c1	111	108	105	107	104	86.5	126	> 15	91.9	101	103	78.8	106	103	100	110	98.2	84.1	102	94.1	growth at 10 µM (CAKI-1): 84.2%
COc1cccc(Sc2cc3c(c4nsnc24)C(=O)c2ccccc2C3=O)c1	110	93.5	105	100	94.2	69.1	104	> 15	61.8	87.1	71.9	72.8	72.5	98.7	103	101	82.4	71	105	76.4	growth at 10 µM (PC-3): 76%; growth at 10 µM (RPMI-8226): 52%; growth at 10 µM (SF-268): 89.8%; growth at 10 µM (A498): 83.7%; growth at 10 µM (HOP-92): 101%
O=C1c2ccccc2C(=O)c2c1cc(Sc1cccc(Cl)c1)c1nsnc21	107	-79.2	102	19	-76.4	-42.3	-84.6	1.75	42.1	-29.1	18	-69.4	-82.3	-92.5	-2.06	-69.5	7.18	-59.2	43.6	-26.9	growth at 10 µM (CAKI-1): -3.69%
Cc1ccc(Sc2cc3c(c4nsnc24)C(=O)c2ccccc2C3=O)c(C)c1	110	100	121	110	101	75.4	122	15.9	79.3	92.3	83	79.8	106	94.2	105	105	96.8	90.4	109	89.4	growth at 10 µM (PC-3): 76.1%; growth at 10 µM (RPMI-8226): 85.1%; growth at 10 µM (SF-268): 90.6%; growth at 10 µM (A498): 84.4%; growth at 10 µM (HOP-92): 97.8%
